The source made the active and inactive calls. The calls are words filed in the database; no cut-off is given here.
Legend:
Mus musculus [1] = organism: Mus musculus; assay: Stimulation of prostanoid receptor-mediated cAMP-[14C] production in Charles River CD-1 mouse ovary at 100 ug/ml preincubated with adenine-8-[14C] for 1 hr followed by compound addition measured after 30 mins in presence of theophylline relative to control; format: tissue-based; conditions: Female gonad
Outline: (§1)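 Ovaries from virgin female mice over 70 days old, denuded of fat; three ovaries (15-25 mg) per flask in aerated Krebs-Ringer phosphate pH 7.2 with 1 μCi adenine-8-¹⁴C, 1 h at 37 °C with shaking. Theophylline and compound (in Me₂SO) added, then 30 min at 37 °C. Stopped with TCA, tissue homogenized, ¹⁴C-cAMP isolated. Fold increase = treated/untreated cAMP; 2-3-fold taken as significant.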

Mus musculus [2] = organism: Mus musculus; assay: Stimulation of prostanoid receptor-mediated cAMP-[14C] production in Charles River CD-1 mouse ovary at 10 ug/ml preincubated with adenine-8-[14C] for 1 hr followed by compound addition measured after 30 mins in presence of theophylline relative to control; format: tissue-based; conditions: Female gonad; outline: as §1
Mus musculus [3] = organism: Mus musculus; assay: Stimulation of prostanoid receptor-mediated cAMP-[14C] production in Charles River CD-1 mouse ovary at 25 ug/ml preincubated with adenine-8-[14C] for 1 hr followed by compound addition measured after 30 mins in presence of theophylline relative to control; format: tissue-based; conditions: Female gonad; outline: as §1
Mus musculus [4] = organism: Mus musculus; assay: Stimulation of prostanoid receptor-mediated cAMP-[14C] production in Charles River CD-1 mouse ovary at 1 ug/ml preincubated with adenine-8-[14C] for 1 hr followed by compound addition measured after 30 mins in presence of theophylline relative to control; format: tissue-based; conditions: Female gonad; outline: as §1
Mus musculus [5] = organism: Mus musculus; assay: Stimulation of prostanoid receptor-mediated cAMP-[14C] production in Charles River CD-1 mouse ovary at 0.01 ug/ml preincubated with adenine-8-[14C] for 1 hr followed by compound addition measured after 30 mins in presence of theophylline relative to control; format: tissue-based; conditions: Female gonad; outline: as §1
Mus musculus [6] = organism: Mus musculus; assay: Stimulation of prostanoid receptor-mediated cAMP-[14C] production in Charles River CD-1 mouse ovary at 0.1 ug/ml preincubated with adenine-8-[14C] for 1 hr followed by compound addition measured after 30 mins in presence of theophylline relative to control; format: tissue-based; conditions: Female gonad; outline: as §1
Cavia porcellus [7] = assay: Antithrombotic activity in po dosed guinea pig assessed as inhibition of collagen-induced platelet aggregation; format: functional
Mus musculus [8] = organism: Mus musculus; assay: Stimulation of prostanoid receptor-mediated cAMP-[14C] production in Charles River CD-1 mouse ovary at 0.05 ug/ml preincubated with adenine-8-[14C] for 1 hr followed by compound addition measured after 30 mins in presence of theophylline relative to control; format: tissue-based; conditions: Female gonad; outline: as §1
Cavia porcellus [9] = assay: Antithrombotic activity in ip dosed guinea pig assessed as inhibition of collagen-induced platelet aggregation; format: functional
Bos taurus = organism: Bos taurus; assay: Inhibition of cAMP phosphodiesterase in beef heart using cAMP as substrate at 100 ug/ml
Outline: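 Beef heart cAMP phosphodiesterase tested against 0.4 mM cAMP substrate.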

| Structure (SMILES) | fold change (FC) (Mus musculus [1]) | fold change (FC) (Mus musculus [2]) | fold change (FC) (Mus musculus [3]) | fold change (FC) (Mus musculus [4]) | fold change (FC) (Mus musculus [5]) | fold change (FC) (Mus musculus [6]) | Activity (Cavia porcellus [7]) | fold change (FC) (Mus musculus [8]) | ED50 (Cavia porcellus [9]) [mg/kg] | ED50 (Cavia porcellus [7]) [mg/kg] | inhibition (Bos taurus) |
| --- | --- | --- | --- | --- | --- | --- | --- | --- | --- | --- | --- |
| CS(=O)(=O)N(CCCCCCC(=O)O)CCCC1(O)CCCCC1 | 10 | 3 | 5 |  |  |  |  |  |  |  |  |
| CCCCCCCCCN(CCCCCCC(=O)O)S(C)(=O)=O | 15 | 13 | 14 |  |  |  |  |  |  |  |  |
| CCCCC[C@H](O)CCC1CCC(=O)[C@@H]1CCCCCCC(=O)O (some centres undefined) | 19 | 25 | 26 | 10 |  |  |  |  |  |  |  |
| CCCCCC(O)/C=C/CN(C/C=C\CCCC(=O)O)S(C)(=O)=O (racemic) | 27 | 11 | 19 |  |  |  |  |  |  |  |  |
| CCCCCC(O)CCCN(CCCCOCC(=O)O)S(C)(=O)=O (racemic) | 38 | 24 | 27 |  |  |  |  |  |  |  |  |
| CCCCCC(O)C#CCN(CCCCCCC(=O)O)S(C)(=O)=O (racemic) | 36 | 21 | 21 |  |  |  |  |  |  |  |  |
| CCCCCC(O)CCCN(CC#CCCCC(=O)O)S(C)(=O)=O (racemic) | 39 | 21 | 30 |  |  |  |  |  |  |  |  |
| CCCCC[C@H](O)/C=C/[C@H]1[C@H](O)CC(=O)[C@@H]1CCCCCCC(=O)O [ALPROSTADIL] | 62 | 60 | 62 | 54 | 8 | 29 | inactive | 25 | 0.02 |  |  |
| CCCCC[C@H](O)CCCN(CCCCCCC(=O)O)S(C)(=O)=O | 68 | 54 | 55 | 8 |  | 1 |  |  |  | 5 |  |
| CCCCCC(O)CCCN(C/C=C\CCCC(=O)O)S(C)(=O)=O (racemic) | 37 | 16 | 18 |  |  |  |  |  |  |  |  |
| CCCCCC(O)CCCN(CCCCCCC(=O)O)S(C)(=O)=O (racemic) | 61 | 40 | 56 |  |  |  |  |  |  | 6 | inactive |
| CCCCC[C@@H](O)CCCN(CCCCCCC(=O)O)S(C)(=O)=O | 45 | 23 | 25 |  |  |  |  |  |  | 8.2 |  |
| CCCCCC(O)CCCC(CCCCCCC(=O)O)C(C)=O (racemic) | 23 | 11 | 14 | 2 |  | 1 |  |  |  |  |  |

— ChEMBL document CHEMBL3272123, “11,12-secoprostaglandins. 4. 7-(N-alkylmethanesulfonamido) heptanoic acids” (1977)
